From ChEMBL document CHEMBL4017544 (J Med Chem, 2017)
Calls of active or inactive are those of the source. The calls are words filed in the database; no cut-off is given here.

What was measured:
Mus musculus [1] = assay: Renoprotective activity in db/db mouse assessed as reduction of fibrosis in glomeruli at 0.65 mg/kg, ip administered trice per week for 12 consecutive weeks measured at 11 weeks post dose by H/E-staining based microscopic analysis; type: functional, organism-based
Summary of the method: (§1)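 Male db/db mice, 8 weeks old, were randomized and dosed i.p. three times weekly for 12 weeks (vehicle: 5% Tween-80 in 0.9% saline; n = 6 per group). Kidneys were fixed in 4% PFA and paraffin-embedded. 5 μm sections were stained with HE, PAS or Masson's trichrome and examined at ×400.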

Mus musculus [2] = assay: Anti-diabetic nephropathic activity in db/db mouse assessed as reduction in plasma creatinine levels at 0.65 mg/kg, ip administered trice per week for 12 consecutive weeks measured at 11 weeks post dose; type: functional, organism-based
Mus musculus [3] = assay: Anti-diabetic nephropathic activity in db/db mouse assessed as reduction in urine albumin to creatinine ratio at 0.65 mg/kg, ip administered trice per week for 12 consecutive weeks measured at 24 hrs post 11 week administration; type: functional, organism-based
Summary of the method: (§2)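 Male db/db mice, 8 weeks old, randomized; ip vehicle (5% Tween-80 in 0.9% saline) or drug three times weekly for 12 weeks, n = 6 per group. After 11 weeks, 24 h urine collected for volume, albumin and creatinine, with UACR calculated; blood then sampled for plasma BUN and uric acid. Mean ± SD, one-way ANOVA with Tukey test.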

[4] = Drug level in Wistar rat plasma treated with 1-Hydroxyl-2-cyano-3-(4-(methyl-L-glutaminate-N5-yl)-benzyloxy)-12-oxo-oleana-2(3),9(11)-dien-28-oic Acid Methyl Ester assessed as GGT-mediated metabolite formation at 100 uM after 8 hrs by HPLC analysis; type: ADME
Summary of the method: (§3)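 Plasma, and kidney and liver homogenates in PBS, from three Wistar rats; substrate added at 100 μM at 37 °C; metabolite measured by HPLC every 60 min for 8 h; mean ± SD of three experiments.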

Mus musculus [5] = assay: Toxicity in db/db mouse assessed as effect on food consumption at 0.65 mg/kg, ip administered trice per week for 12 consecutive weeks measured every other day; type: organism-based; conditions: in vivo
Summary of the method: (§4)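 Male db/db mice (8 weeks old, specific pathogen-free, normal chow and filtered water ad libitum) were randomized and dosed i.p. three times weekly for 12 consecutive weeks; vehicle was 5% Tween-80 in 0.9% saline. Body weight and food and water consumption were recorded every other day.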

Mus musculus [6] = assay: Cardioprotective activity in C57BL/6 db/db mouse assessed as reduction in apoptotic cardiomyocyte levels at 0.65 mg/kg, ip administered for 12 weeks by TUNNEL assay; type: functional, organism-based
Summary of the method: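 db/db mice, 8 weeks old, with C57BL/6 controls; ip vehicle or drug for 12 weeks, n = 6 per group. Heart sections (5 μm) from paraformaldehyde-fixed, paraffin-embedded tissue analysed by TUNEL; percentage of apoptotic cardiomyocytes from three sections per mouse; mean ± SD from two separate experiments.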

Mus musculus [7] = assay: Renoprotective activity in db/db mouse assessed as […] in number of intraglomerular mesangial cells at 0.65 mg/kg, ip administered trice per week for 12 consecutive weeks measured at 11 weeks post dose by H/E-staining based microscopic analysis; type: functional, organism-based; summary of the method: as §1
Mus musculus [8] = assay: Antidiabetic nephropathic activity in db/db mouse assessed as increase in urinary creatinine at 0.65 mg/kg, ip administered thrice per week for 12 consecutive weeks measured at 24 hrs post 11 week administration; type: functional, organism-based; summary of the method: as §2
[9] = Drug level in Krebs buffer treated with 1-Hydroxyl-2-cyano-3-(4-(methyl-L-glutaminate-N5-yl)-benzyloxy)-12-oxo-oleana-2(3),9(11)-dien-28-oic Acid Methyl Ester assessed as bovine kidney GGT-mediated metabolite formation at 100 uM at pH 7.4 after 8 hrs in presence of porcine liver esterase by HPLC analysis; type: ADME, Bos taurus; conditions: cattle, isolated protein, pH 7.4, 8 h
Summary of the method: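 Substrate at 100 μM in Krebs buffer, pH 7.4, 37 °C, with porcine liver esterase (2 U/mL), GGT (1 U/mL) and Gly-Gly (5 mM) for 8 h, in triplicate; products quantified by HPLC.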

Mus musculus [10] = assay: Renoprotective activity in db/db mouse assessed as reduction in thickening of capillary walls in glomeruli at 0.65 mg/kg, ip administered trice per week for 12 consecutive weeks measured at 11 weeks post dose by H/E-staining based microscopic analysis; type: functional, organism-based; summary of the method: as §1
Mus musculus [11] = assay: Anti-diabetic nephropathic activity in db/db mouse assessed as reduction in plasma urea nitrogen levels at 0.65 mg/kg, ip administered trice per week for 12 consecutive weeks measured 11 weeks post dose; type: functional, organism-based; summary of the method: as §2
[12] = Drug level in Wistar rat kidney homogenates treated with 1-Hydroxyl-2-cyano-3-(4-(methyl-L-glutaminate-N5-yl)-benzyloxy)-12-oxo-oleana-2(3),9(11)-dien-28-oic Acid Methyl Ester assessed as GGT-mediated metabolite formation at 100 uM after 8 hrs by HPLC analysis; type: ADME, tissue-based; conditions: tissue homogenate; summary of the method: as §3
[13] = Drug level in Sprague-Dawley rat kidney at 30 mg/kg, ip measured at 10 mins by LC-MS/MS analysis; type: ADME, organism-based; conditions: read-out: Drug uptake
Summary of the method: (§5)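 Rats given a single ip injection, 20 mg/kg (0.04 mmol) of CDDO-Me or 30 mg/kg (0.04 mmol) of the prodrug; heart, kidney and liver collected over time; parent compound and liberated CDDO-Me measured by LC-MS/MS.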

Mus musculus [14] = assay: Antidiabetic nephropathic activity in db/db mouse assessed as reduction in 24 hrs urine volume at 1 to 2 mg/kg, ip administered thrice per week for 12 consecutive weeks measured at 11 weeks post dose; type: functional, organism-based; summary of the method: as §2
Mus musculus [15] = assay: Antidiabetic nephropathic activity in db/db mouse assessed as reduction in plasma creatinine levels at 1 to 2 mg/kg, ip administered thrice per week for 12 consecutive weeks measured at 11 weeks post dose; type: functional, organism-based
[16] = Drug level in Sprague-Dawley rat kidney at 30 mg/kg, ip measured at 30 mins by LC-MS/MS analysis; type: ADME, organism-based; conditions: read-out: Drug uptake; summary of the method: as §5
Mus musculus [17] = assay: Toxicity in db/db mouse assessed as effect on water consumption at 1 to 2 mg/kg, ip administered thrice per week for 12 consecutive weeks measured every other day; type: organism-based; conditions: in vivo; summary of the method: as §4
Mus musculus [18] = assay: Renoprotective activity in db/db mouse assessed as reduction in thickening of capillary walls in glomeruli at 1 to 2 mg/kg, ip administered trice per week for 12 consecutive weeks measured at 11 weeks post dose by H/E-staining based microscopic analysis; type: functional, organism-based; summary of the method: as §1
Mus musculus [19] = assay: Renoprotective activity in db/db mouse assessed as reduction of fibrosis in glomeruli at 1 to 2 mg/kg, ip administered trice per week for 12 consecutive weeks measured at 11 weeks post dose by H/E-staining based microscopic analysis; type: functional, organism-based; summary of the method: as §1
[20] = Drug level in Sprague-Dawley rat kidney at 30 mg/kg, ip measured at 90 mins by LC-MS/MS analysis; type: ADME, organism-based; conditions: read-out: Drug uptake; summary of the method: as §5
Mus musculus [21] = assay: Renoprotective activity in db/db mouse assessed as reduction in loss of foot processes at 1 to 2 mg/kg, ip administered trice per week for 12 consecutive weeks measured at 11 weeks post dose by TEM microscopic analysis; type: functional, organism-based
Summary of the method: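 Male db/db mice (8 weeks old) were dosed i.p. three times weekly for 12 weeks in 5% Tween-80/0.9% saline, n = 6. Kidney tissue was fixed in 3% glutaraldehyde, cut into 80 nm ultrathin sections and examined by TEM. GBM thickness was measured at 30 random locations from three sections per kidney and averaged per mouse.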

hERG (KCNH2) = hERG (KCNH2) (Homo sapiens, UniProt Q12809); assay: Inhibition of human ERG expressed in CHO cells at 200 uM at -80 mV holding potential by patch clamp assay relative to control; type: cell-based; conditions: CHO cells expressing human ERG
Sequence of hERG (KCNH2) (Q12809 whole entry): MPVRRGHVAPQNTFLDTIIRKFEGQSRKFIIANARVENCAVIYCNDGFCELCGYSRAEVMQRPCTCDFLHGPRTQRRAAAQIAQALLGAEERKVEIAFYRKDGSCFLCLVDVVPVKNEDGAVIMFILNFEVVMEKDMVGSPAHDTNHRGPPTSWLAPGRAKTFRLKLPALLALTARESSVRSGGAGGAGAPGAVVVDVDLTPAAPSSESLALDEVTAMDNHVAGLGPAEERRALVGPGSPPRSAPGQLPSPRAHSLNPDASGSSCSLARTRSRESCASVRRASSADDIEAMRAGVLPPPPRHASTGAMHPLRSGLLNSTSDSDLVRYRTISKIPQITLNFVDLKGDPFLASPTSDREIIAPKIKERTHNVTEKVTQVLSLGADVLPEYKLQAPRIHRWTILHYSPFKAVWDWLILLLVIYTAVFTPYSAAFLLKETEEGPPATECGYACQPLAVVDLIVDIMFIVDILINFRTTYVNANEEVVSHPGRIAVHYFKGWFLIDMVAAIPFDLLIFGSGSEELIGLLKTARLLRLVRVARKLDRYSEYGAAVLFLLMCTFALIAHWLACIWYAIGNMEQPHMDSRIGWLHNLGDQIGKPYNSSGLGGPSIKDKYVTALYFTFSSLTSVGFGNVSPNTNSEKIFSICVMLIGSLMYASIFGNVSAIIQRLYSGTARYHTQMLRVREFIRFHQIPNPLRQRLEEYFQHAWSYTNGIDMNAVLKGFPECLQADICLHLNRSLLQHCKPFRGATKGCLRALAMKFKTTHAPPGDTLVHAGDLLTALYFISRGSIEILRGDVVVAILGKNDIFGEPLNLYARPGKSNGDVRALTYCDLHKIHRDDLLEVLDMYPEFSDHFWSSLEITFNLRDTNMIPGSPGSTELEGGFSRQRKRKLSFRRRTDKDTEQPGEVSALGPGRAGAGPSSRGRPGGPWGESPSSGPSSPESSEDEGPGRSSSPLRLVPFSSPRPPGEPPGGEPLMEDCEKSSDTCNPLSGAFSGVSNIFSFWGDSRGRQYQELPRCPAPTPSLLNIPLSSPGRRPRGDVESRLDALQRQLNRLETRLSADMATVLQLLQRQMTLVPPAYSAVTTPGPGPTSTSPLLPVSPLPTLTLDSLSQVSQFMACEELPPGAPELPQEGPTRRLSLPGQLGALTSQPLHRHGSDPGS

Question: For `COC(=O)[C@]12CCC(C)(C)C[C@H]1[C@H]1C(=O)C=C3[C@@]4(C)C=C(C#N)C(=O)C(C)(C)[C@@H]4CC[C@@]3(C)[C@]1(C)CC2` [BARDOXOLONE METHYL], which Activity (Mus musculus [1]) is on record?
Answer: Active

Question: And the Activity (Mus musculus [2])?
Answer: Active

Question: What about the Activity (Mus musculus [3]) of the same molecule?
Answer: Active

Question: What about the Drug metabolism [4] of the same molecule?
Answer: Metabolite_Detected

Question: And the Activity (Mus musculus [5])?
Answer: Non-Toxic

Question: And the Activity (Mus musculus [6])?
Answer: inactive

Question: And the Activity (Mus musculus [7])?
Answer: Active

Question: And the Activity (Mus musculus [8])?
Answer: Active

Question: And the Drug metabolism [9]?
Answer: Metabolite_Detected

Question: And the Activity (Mus musculus [10])?
Answer: Active

Question: And the Activity (Mus musculus [11])?
Answer: Active

Question: What about the Drug metabolism [12] of the same molecule?
Answer: Metabolite_Detected

Question: For `COC(=O)[C@@H](N)CCC(=O)Nc1ccc(COC2=C(C#N)[C@H](O)[C@]3(C)C4=CC(=O)[C@@H]5[C@@H]6CC(C)(C)CC[C@]6(C(=O)OC)CC[C@@]5(C)[C@]4(C)CC[C@H]3C2(C)C)cc1`, which concentration at 10 min [13] is on record?
Answer: 1230 ng/g

Question: What about the Activity (Mus musculus [14]) of the same molecule?
Answer: Active

Question: And the Activity (Mus musculus [15])?
Answer: Active

Question: What about the concentration at 0.5 h [16] of the same molecule?
Answer: 1000 ng/g

Question: What about the Activity (Mus musculus [17]) of the same molecule?
Answer: Non-Toxic

Question: And the Activity (Mus musculus [18])?
Answer: Active

Question: And the Activity (Mus musculus [19])?
Answer: Active

Question: And the concentration at 1.5 h [20]?
Answer: 800 ng/g

Question: And the Activity (Mus musculus [21])?
Answer: Active

Question: And the inhibition at 200 µM (hERG (KCNH2))?
Answer: 36.1%
